In ChEMBL document CHEMBL3286149, “Synthesis of rigidified eIF4E/eIF4G inhibitor-1 (4EGI-1) mimetic and their in vitro characterization as inhibitors of protein-protein interaction” (J Med Chem, 2014):

Legend:
[1] = Antiproliferative activity against human CRL2351 cells assessed as inhibition of cell proliferation after 5 days by sulforhodamine B assay; assay type: functional, cell-based; conditions: 120 h
In short: (§1)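 Adherent cells (CRL-2351 breast, CRL-2813 melanoma) in 96-well plates kept 5 days with compound at 0.54–20 μM. Fixed in cold 10% TCA at 4 °C overnight, stained 1 h at RT with 0.057% SRB in 1% acetic acid, unbound dye removed with 1% acetic acid, bound dye dissolved in 10 mM Tris pH 10, absorbance read at 510 nm. IC50 reported.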

[2] = Antiproliferative activity against human CRL2813 cells assessed as inhibition of cell proliferation after 5 days by sulforhodamine B assay; assay type: functional, cell-based; conditions: CRL2813, 120 h; in short: as §1
[3] = biological target: Eukaryotic translation initiation factor 4E (Homo sapiens, UniProt P06730); assay: Displacement of N-alpha-fluorescein tagged eIF4G-derived peptide from GST-DN26-eIF4E (unknown origin) by fluorescence polarization assay
Sequence of Eukaryotic translation initiation factor 4E (P06730 whole entry): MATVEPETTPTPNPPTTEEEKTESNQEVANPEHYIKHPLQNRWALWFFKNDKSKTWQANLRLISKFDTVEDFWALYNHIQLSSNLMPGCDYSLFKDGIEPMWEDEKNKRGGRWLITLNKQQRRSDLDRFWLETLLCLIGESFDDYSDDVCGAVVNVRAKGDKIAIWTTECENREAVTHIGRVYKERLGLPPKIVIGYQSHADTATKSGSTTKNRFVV

[4] = Retention time of the compound by RP-HPLC analysis; assay type: physicochemical
In short: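 C18 Xbridge column (4.6 mm × 100 mm), 1 mL/min, detection at 254 nm. Mobile phase A 0.1% v/v FA in water, B 0.1% v/v TFA in acetonitrile. Linear gradient usually 0–100% B over 26 min; some runs 50–100% B over 20 min or 30–100% B over 26 min.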

With O=C(O)/C(Cc1ccccc1[N+](=O)[O-])=N\Nc1nc(-c2ccc(Cl)c(Cl)c2)cs1 the IC50 [1] was 11.6 µM and the IC50 [2] was 15.3 µM.
Work on O=C(O)/C(Cc1ccccc1[N+](=O)[O-])=N/Nc1nc2c(s1)CCc1cc(Cl)c(Cl)cc1-2 yielded an IC50 [1] of 4.1 µM, an IC50 [3] of 21.5 µM and a Retention_time [4] of 8.37 min. It also gave an IC50 [2] of 3.8 µM.
O=C(O)/C(Cc1ccccc1[N+](=O)[O-])=N\Nc1nc2c(s1)CCc1cc(Cl)c(Cl)cc1-2 gave an IC50 [1] greater than 20 µM, an IC50 [3] of 34 µM and a Retention_time [4] of 10.79 min. It also gave an IC50 [2] of 12 µM.
For O=C(O)/C(Cc1ccccc1[N+](=O)[O-])=N/Nc1nc2c(s1)CCc1c-2ccc(Cl)c1Cl, the IC50 [1] was 4.4 µM, the Retention_time [4] was 8.69 min and the IC50 [2] was 3.6 µM.
For O=C(O)/C(Cc1ccccc1[N+](=O)[O-])=N\Nc1nc2c(s1)CCc1c-2ccc(Cl)c1Cl, the IC50 [1] was 11.2 µM, the Retention_time [4] was 11.39 min and the IC50 [2] was 10.6 µM.
Work on O=C(O)/C(Cc1ccccc1[N+](=O)[O-])=N/Nc1nc2c(s1)COc1c-2ccc(Cl)c1Cl yielded an IC50 [1] of 16.6 µM, a Retention_time [4] of 11.6 min and an IC50 [2] of 5.8 µM.
In the case of O=C(O)/C(Cc1ccccc1[N+](=O)[O-])=N\Nc1nc2c(s1)COc1c-2ccc(Cl)c1Cl, the IC50 [1] is reported as greater than 20 µM, the Retention_time [4] is reported as 13.6 min and the IC50 [2] is reported as 12.3 µM.
Work on O=C(O)/C(Cc1ccccc1[N+](=O)[O-])=N/Nc1nc2c(s1)COc1cc(Cl)c(Cl)cc1-2 yielded an IC50 [1] of 5.2 µM, a Retention_time [4] of 12.77 min and an IC50 [2] of 3.1 µM.
In the case of O=C(O)/C(Cc1ccccc1[N+](=O)[O-])=N\Nc1nc2c(s1)COc1cc(Cl)c(Cl)cc1-2, the IC50 [1] is reported as 15.4 µM, the Retention_time [4] is reported as 14.74 min and the IC50 [2] is reported as 8.7 µM.
In the case of O=C(O)/C(Cc1ccccc1[N+](=O)[O-])=N/Nc1nc2c(s1)CSc1cc(Cl)c(Cl)cc1-2, the IC50 [1] is reported as 17.6 µM, the Retention_time [4] is reported as 10.33 min and the IC50 [2] is reported as 5.1 µM.
Molecule O=C(O)/C(Cc1ccccc1[N+](=O)[O-])=N\Nc1nc2c(s1)CSc1cc(Cl)c(Cl)cc1-2 has an IC50 [1] of 17.7 µM, a Retention_time [4] of 13.33 min and an IC50 [2] of 10.5 µM.
O=C(O)/C(Cc1ccccc1[N+](=O)[O-])=N/Nc1nc2c(s1)CSc1c-2ccc(Cl)c1Cl gave an IC50 [1] of 9.1 µM, a Retention_time [4] of 15.66 min and an IC50 [2] of 4.5 µM.
For O=C(O)/C(Cc1ccccc1[N+](=O)[O-])=N\Nc1nc2c(s1)CSc1c-2ccc(Cl)c1Cl, the IC50 [1] was 16.7 µM, the Retention_time [4] was 18.23 min and the IC50 [2] was 7 µM.
In the case of O=C(O)/C(Cc1ccccc1[N+](=O)[O-])=N/Nc1nc2c(s1)C[S+]([O-])c1cc(Cl)c(Cl)cc1-2 (stereo not drawn), the IC50 [1] is reported as greater than 20 µM, the Retention_time [4] is reported as 9.82 min and the IC50 [2] is reported as 7.5 µM.
Work on O=C(O)/C(Cc1ccccc1[N+](=O)[O-])=N\Nc1nc2c(s1)C[S+]([O-])c1cc(Cl)c(Cl)cc1-2 (stereo not drawn) yielded an IC50 [1] of 10.3 µM, a Retention_time [4] of 10.38 min and an IC50 [2] of 4.1 µM.
O=C(O)/C(Cc1ccccc1[N+](=O)[O-])=N/Nc1nc2c(s1)C[S+]([O-])c1c-2ccc(Cl)c1Cl (stereo not drawn) gave an IC50 [1] greater than 20 µM, a Retention_time [4] of 8.74 min and an IC50 [2] of 11.2 µM.
O=C(O)/C(Cc1ccccc1[N+](=O)[O-])=N\Nc1nc2c(s1)C[S+]([O-])c1c-2ccc(Cl)c1Cl (stereo not drawn) showed an IC50 [1] of 19.8 µM, a Retention_time [4] of 10.12 min and an IC50 [2] of 11.4 µM.
Work on O=C(O)/C(Cc1ccccc1[N+](=O)[O-])=N/Nc1nc2c(s1)CS(=O)(=O)c1c-2ccc(Cl)c1Cl yielded a Retention_time [4] of 12.41 min.
In the case of O=C(O)/C(Cc1ccccc1[N+](=O)[O-])=N\Nc1nc2c(s1)CS(=O)(=O)c1c-2ccc(Cl)c1Cl, the Retention_time [4] is reported as 13.63 min.
O=C(O)/C(Cc1ccccc1[N+](=O)[O-])=N/Nc1nc2c(s1)CS(=O)(=O)c1cc(Cl)c(Cl)cc1-2 showed a Retention_time [4] of 11.48 min.
O=C(O)/C(Cc1ccccc1[N+](=O)[O-])=N\Nc1nc2c(s1)CS(=O)(=O)c1cc(Cl)c(Cl)cc1-2 showed a Retention_time [4] of 12.41 min.
COc1cc2c(cc1OC)-c1nc(N/N=C(\Cc3ccccc3[N+](=O)[O-])C(=O)O)sc1CC2 showed an IC50 [1] greater than 20 µM, a Retention_time [4] of 10 min and an IC50 [2] of 12.1 µM.
For COc1cc2c(cc1OC)-c1nc(N/N=C(/Cc3ccccc3[N+](=O)[O-])C(=O)O)sc1CC2, the IC50 [1] was greater than 20 µM, the Retention_time [4] was 11.22 min and the IC50 [2] was greater than 20 µM.
Molecule COc1ccc2c(c1OC)OCc1sc(N/N=C(\Cc3ccccc3[N+](=O)[O-])C(=O)O)nc1-2 has a Retention_time [4] of 8.78 min and an IC50 [2] greater than 20 µM.
With COc1ccc2c(c1OC)OCc1sc(N/N=C(/Cc3ccccc3[N+](=O)[O-])C(=O)O)nc1-2 the Retention_time [4] was 10.38 min.
With COc1cc2c(cc1OC)-c1nc(N/N=C(\Cc3ccccc3[N+](=O)[O-])C(=O)O)sc1CO2 the Retention_time [4] was 9.07 min and the IC50 [2] was greater than 20 µM.
COc1cc2c(cc1OC)-c1nc(N/N=C(/Cc3ccccc3[N+](=O)[O-])C(=O)O)sc1CO2 gave a Retention_time [4] of 10.9 min.
